How the values were obtained:
[1] = test system: Trypanosoma brucei rhodesiense; assay: Antitrypanosomal activity against Trypanosoma brucei rhodesiense STIB900 trypomastigotes infected in NMRI mouse assessed as mouse survival at 10 mg/kg, ip administered from day 3 to day 6 postinfection; assay type: functional; conditions: route intraperitoneal
How it was run: (§1)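 STIB900 acute mouse model. Dosing was intraperitoneal, daily for four days, in DMSO diluted with water to 10% final DMSO. An infected untreated control group was kept. Tail blood was checked for parasitemia to day 60, and deaths were recorded to give mean survival days. Mice surviving and aparasitemic at day 60 counted as cured.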

[2] = test system: L6; assay: Cytotoxicity against rat L6 cells after 70 hrs by alamar blue assay; assay type: cell-based; conditions: L6, 70 h
How it was run: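 L6 rat myoblasts, 4000 per well, in RPMI 1640 with 2 mM L-glutamine, HEPES, NaHCO₃ and 10% FBS. Exposed to serial dilutions (DMSO ≤1%) for 70 h at 37 °C in humidified 5% CO₂. Resazurin then added for 2-3 h; fluorescence read at ex 536/em 588 nm. IC50 from sigmoidal curves; two independent runs in duplicate.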

[3] = test system: Trypanosoma brucei rhodesiense; assay: Antiprotozoal activity against Trypanosoma brucei rhodesiense STIB900 trypomastigotes after 70 hrs by alamar blue assay; assay type: functional, organism-based
How it was run: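 Bloodstream forms, 2000 per well, in MEM with Earle's salts plus 0.2 mM 2-mercaptoethanol, 1 mM pyruvate, 0.5 mM hypoxanthine and 15% heat-inactivated horse serum. Exposed to serial dilutions (DMSO ≤1%) for 70 h at 37 °C in 5% CO₂. Resazurin then added for a further 2-6 h. IC50 from sigmoidal curves; two independent runs in duplicate.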

[4] = Selectivity index, ratio of IC50 for rat L6 cells to IC50 for Trypanosoma brucei rhodesiense STIB900 trypomastigotes; assay type: toxicity, cell-based; conditions: read-out: Ratio IC50
How it was run: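 Ratio of L6 IC50 to STIB900 IC50. L6 cells: 4000/well in RPMI 1640 with 10% FBS, 70 h at 37 °C. Bloodstream forms: 2000/well in supplemented MEM with 15% horse serum, 70 h at 37 °C. Both read by Alamar blue fluorescence; IC50s from sigmoidal curves, two independent runs in duplicate.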

[5] = test system: Plasmodium falciparum; assay: Antiprotozoal activity after 48 hrs against chloroquine-resistant Plasmodium falciparum K1 infected erythrocytes by [3H]hypoxanthine uptake; assay type: functional, organism-based
How it was run: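 Erythrocytic stages in infected human red cells (hematocrit 1.25%, parasitemia 0.3%) in supplemented RPMI 1640 with Albumax II. Serial dilutions incubated at 37 °C in 93% N2/4% CO2/3% O2. [3H]-hypoxanthine (0.5 µCi/well) added at 48 h, then 24 h more. Incorporation counted by scintillation. IC50 from sigmoidal curves; two independent runs in duplicate.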

[6] = Selectivity index, ratio of IC50 for rat L6 cells to IC50 for chloroquine-resistant Plasmodium falciparum K1; assay type: toxicity, cell-based; conditions: read-out: Ratio IC50
How it was run: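 Ratio of L6 IC50 to K1 IC50. L6 cells: Alamar blue assay after 70 h, 37 °C. K1: [3H]-hypoxanthine incorporation in infected red cells over 48 + 24 h at 37 °C under low O2. IC50s from sigmoidal curves, two independent runs in duplicate.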

[7] = test system: Leishmania donovani; assay: Antiprotozoal activity against Leishmania donovani MHOM/SD/62/1S-CL2D axenic amastigotes after 72 hrs; assay type: functional, organism-based
How it was run: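 L. donovani axenic amastigotes, adapted from promastigotes and grown in amastigote medium at 37 °C. 6 × 10⁴ parasites per well with 2-fold compound dilutions (DMSO ≤1%), incubated 72 h at 37 °C in humidified 5% CO₂. Growth read by tetrazolium (CellTiter) absorbance at 490 nm. IC50 from a four-parameter dose-response fit. Average of duplicate determinations.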

[8] = Selectivity index, ratio of IC50 for rat L6 cells to IC50 for Leishmania donovani MHOM/SD/62/1S-CL2D axenic amastigotes; assay type: toxicity, cell-based; conditions: read-out: Ratio IC50
How it was run: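 Amastigotes: 6 × 10⁴ parasites/well with 2-fold dilutions, 72 h at 37 °C in 5% CO2. Growth read by tetrazolium CellTiter absorbance at 490 nm; IC50 from a four-parameter dose-response fit.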

[9] = test system: Trypanosoma brucei rhodesiense; assay: Antitrypanosomal activity against Trypanosoma brucei rhodesiense STIB900 trypomastigotes infected in NMRI mouse assessed as mouse survival at 20 mg/kg, ip administered from day 3 to day 6 postinfection; assay type: functional; conditions: route intraperitoneal; how it was run: as §1

| Structure (SMILES) | Survival [1] [days] | IC50 [2] [µM] | IC50 [3] [µM] | selectivity ratio [4] | IC50 [5] [µM] | selectivity ratio [6] | IC50 [7] [µM] | selectivity ratio [8] | Survival [9] [days] |
| --- | --- | --- | --- | --- | --- | --- | --- | --- | --- |
| Cl.Cl.N=C(N)c1ccc(OCCCOc2ccc(C3=NCCN3)cc2)cc1 | >26.8 | 71.6 | 0.018 | 3980 | 0.018 | 3980 | 2.98 | 24 |  |
| Cl.Cl.N=C(N)c1cccc(OCCCCCCOc2cccc(C(=N)N)c2)c1 |  | 17.1 | 0.075 | 228 | 0.013 | 1320 | 2.38 | 7 | >36 |
| N/N=C(\N)c1ccc(OCCCCCOc2ccc(/C(N)=N/N)cc2)cc1 |  | 139 | 9.67 | 14 | 1.41 | 99 | 126 | 1 |  |
| Fc1cc(OCCCCCOc2ccc(C3=NCCN3)c(F)c2)ccc1C1=NCCN1 |  | 23.2 | 4.46 | 5 | 0.544 | 43 | 52.6 | 0.4 |  |
| CC(C)NC(=N)c1ccc(OCCCCCOc2ccc(C(=N)NC(C)C)c(O)c2)cc1O |  | > 156 | 14.7 | > 11 | 0.581 | > 269 | > 100 | 2 |  |
| c1cc(OCCCCCCOc2cccc(C3=NCCN3)c2)cc(C2=NCCN2)c1 |  | 99 | 0.875 | 113 | 0.02 | 4950 | 21.9 | 5 |  |
| CC(C)NC(=N)c1cccc(OCCCCOc2cccc(C(=N)NC(C)C)c2)c1 |  | > 171 | 0.619 | > 276 | 0.013 | > 13200 | 19.3 | > 9 |  |
| N=C(N)c1ccc(OCCCOc2ccc(C(=O)O)cc2)cc1 |  | 167 | > 257 | < 0.6 | > 2.8 | < 60 | > 100 | < 2 |  |
| COc1cc(C2=NCCN2)ccc1OCCCOc1ccc(C2=NCCN2)cc1OC.Cl.Cl | >32.8 | 105 | 0.09 | 1170 | 0.055 | 1910 | 34.6 | 3 | >60 |
| CC(C)NC(=N)c1cccc(OCCCOc2cccc(C(=N)NC(C)C)c2)c1 |  | > 183 | 0.543 | > 337 | 0.018 | > 10200 | 16.2 | > 11 |  |
| CC(C)NC(=N)c1ccc(OCCCOc2ccc(C(=N)NC(C)C)cc2)cc1.Cl.Cl | >38.5 | > 192 | 0.093 | > 2060 | 0.025 | > 7680 | 7.11 | > 27 |  |
| Cl.Cl.N=C(N)c1cccc(OCCCOc2cccc(C(=N)N)c2)c1 | >40 | 16.2 | 0.052 | 312 | 0.017 | 953 | 6.07 | 3 | >32.8 |
| Oc1cc(OCCCCCOc2ccc(C3=NCCN3)c(O)c2)ccc1C1=NCCN1 |  | > 169 | 3.7 | > 46 | 0.098 | > 1720 | > 100 | 2 |  |
| c1cc(OCCCCCOc2cccc(C3=NCCN3)c2)cc(C2=NCCN2)c1 |  | 100 | 1.49 | 67 | 0.024 | 4170 | 22.4 | 4 |  |
